# According to paper PMC4134960 (Pharmacological research : the official journal of the …, 2014):
# Like-named read-outs stand apart in the source and are kept apart here.
# Legend:
# [1] = cited from earlier work; for PSA (polar surface area): ref Moreno-Sanz et al., 2013
# human ABCB1 = human ABCB1 (Homo sapiens, UniProt P08183); assay: Transepithelial transport in monolayers of MDCKII cells over-expressing ABCB1; settings: for A to B transport (percentage of drug appearing in the opposite compartment) / B to A transport (percentage of drug appearing in the opposite compartment) / Ratio BA/AB (relative transport ratio): MDCKII over-expressing ABCB1, after 4h, 5 μM (compound 8: 1 μM); for Vectorial transport by ABCB1 (in words): MDCKII transduced with human ABCB1
# wild-type MDCKII cells = assay: Transepithelial transport in monolayers of wild-type MDCKII cells
# murine Abcg2 = target: T1, murine Abcg2 (Mus musculus, UniProt Q7TMS5); assay: Transepithelial transport in monolayers of MDCKII cells over-expressing Abcg2; format: in vitro ADME
# T1 sequence (Q7TMS5 1-657): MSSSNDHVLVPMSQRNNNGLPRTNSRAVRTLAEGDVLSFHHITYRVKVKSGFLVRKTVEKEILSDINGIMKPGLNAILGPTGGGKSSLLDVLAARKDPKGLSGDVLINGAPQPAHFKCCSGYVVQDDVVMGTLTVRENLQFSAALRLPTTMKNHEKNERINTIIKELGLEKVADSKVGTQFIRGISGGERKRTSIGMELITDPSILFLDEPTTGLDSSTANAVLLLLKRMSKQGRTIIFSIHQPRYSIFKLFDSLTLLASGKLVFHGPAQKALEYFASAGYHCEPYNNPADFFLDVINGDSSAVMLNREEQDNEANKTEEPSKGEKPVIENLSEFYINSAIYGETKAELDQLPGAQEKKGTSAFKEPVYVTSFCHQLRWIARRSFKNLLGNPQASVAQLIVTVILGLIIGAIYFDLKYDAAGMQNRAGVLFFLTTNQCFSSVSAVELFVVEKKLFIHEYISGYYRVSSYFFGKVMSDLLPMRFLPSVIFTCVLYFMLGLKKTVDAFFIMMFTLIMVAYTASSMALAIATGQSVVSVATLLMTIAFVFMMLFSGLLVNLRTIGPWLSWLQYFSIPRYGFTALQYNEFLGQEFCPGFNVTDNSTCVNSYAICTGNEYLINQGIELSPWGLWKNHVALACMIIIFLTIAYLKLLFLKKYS
# FAAH [2] = target: T2, FAAH (Mus musculus, UniProt O08914); settings: cited from earlier work; for Brain ID50: inhibition of brain FAAH activity after systemic administration in mice, ref Moreno-Sanz et al., 2013
# T2 sequence (O08914 1-579): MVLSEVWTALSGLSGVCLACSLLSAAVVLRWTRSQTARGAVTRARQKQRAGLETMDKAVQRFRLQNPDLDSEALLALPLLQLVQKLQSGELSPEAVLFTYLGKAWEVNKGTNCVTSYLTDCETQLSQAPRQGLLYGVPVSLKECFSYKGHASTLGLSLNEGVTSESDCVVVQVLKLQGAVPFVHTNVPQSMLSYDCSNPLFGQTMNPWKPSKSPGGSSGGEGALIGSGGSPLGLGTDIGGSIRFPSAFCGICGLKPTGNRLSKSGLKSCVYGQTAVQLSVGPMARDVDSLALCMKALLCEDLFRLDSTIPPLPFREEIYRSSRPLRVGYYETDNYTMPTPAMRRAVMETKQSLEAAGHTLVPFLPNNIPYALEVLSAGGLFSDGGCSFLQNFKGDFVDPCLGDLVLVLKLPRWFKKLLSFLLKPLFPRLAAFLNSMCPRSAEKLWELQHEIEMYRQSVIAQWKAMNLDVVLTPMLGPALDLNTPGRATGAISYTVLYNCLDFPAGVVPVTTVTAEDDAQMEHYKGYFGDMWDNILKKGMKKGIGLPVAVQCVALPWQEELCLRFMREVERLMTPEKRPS
# [3] = Transepithelial transport in monolayers of wild-type MDCKII cells; settings: dog, MDCK, Ratio BA/AB (relative transport ratio), after 4h, 5 μM (compound 8: 1 μM)
# Abcg2 = target: T3, Abcg2 (Mus musculus, UniProt Q7TMS5); assay: Transepithelial transport in monolayers of MDCKII cells over-expressing Abcg2; format: in vitro ADME, murine; settings: mouse, Ratio BA/AB (relative transport ratio), MDCKII over-expressing Abcg2, after 4h, 5 μM (compound 8: 1 μM)
# T3 sequence (Q7TMS5 1-657): T1 sequence (Q7TMS5 1-657)
# [4] = Brain-to-plasma ratio of URB937 in wild-type and transporter knockout mice; format: in vivo; settings: 5 mg/kg i.p., 1 h
# Summary of the method: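 Male 9-week FVB wild-type, Mdr1a/b−/−, Bcrp−/− and Mdr1a/b−/−-Bcrp−/− mice received the test compound i.p. in saline/PEG400/Tween-80 (18:1:1, v/v/v) at 10 mL/kg and were killed 1 h later. Plasma came from cardiac blood spun at 2000 × g for 20 min. Brain was homogenized in 50 mM Tris-HCl pH 7.5/0.32 M sucrose, spun at 1000 × g for 10 min at 4°C, and extracted with methanol/chloroform. Read-out by LC/MS on C18 (m/z 377). n = 3–4, mean ± SEM.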
# FAAH [5] = target: T2, FAAH; format: in vivo, mice
# Summary of the method: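 Dosing was i.p. in saline/PEG400/Tween-80 (18:1:1), with kill at 1 h. Brain S1 fraction (1000 × g; 50 μg protein by BCA) was incubated 30 min at 37°C in 50 mM Tris-HCl pH 7.5 with 0.05% fatty acid-free BSA, 10 μM anandamide and [ethanolamine-3H]anandamide (10,000 cpm). The reaction was stopped with chloroform/methanol (1:1), and aqueous-phase radioactivity counted by scintillation. n = 3–4, mean ± SEM, ANOVA with Dunnett's test vs vehicle.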
# [6] = after 4h, 5 μM (compound 8: 1 μM)
# [7] = MDCKII over-expressing Abcg2, after 4h, 5 μM (compound 8: 1 μM)
# Chain of human ABCB1 (P08183 whole entry): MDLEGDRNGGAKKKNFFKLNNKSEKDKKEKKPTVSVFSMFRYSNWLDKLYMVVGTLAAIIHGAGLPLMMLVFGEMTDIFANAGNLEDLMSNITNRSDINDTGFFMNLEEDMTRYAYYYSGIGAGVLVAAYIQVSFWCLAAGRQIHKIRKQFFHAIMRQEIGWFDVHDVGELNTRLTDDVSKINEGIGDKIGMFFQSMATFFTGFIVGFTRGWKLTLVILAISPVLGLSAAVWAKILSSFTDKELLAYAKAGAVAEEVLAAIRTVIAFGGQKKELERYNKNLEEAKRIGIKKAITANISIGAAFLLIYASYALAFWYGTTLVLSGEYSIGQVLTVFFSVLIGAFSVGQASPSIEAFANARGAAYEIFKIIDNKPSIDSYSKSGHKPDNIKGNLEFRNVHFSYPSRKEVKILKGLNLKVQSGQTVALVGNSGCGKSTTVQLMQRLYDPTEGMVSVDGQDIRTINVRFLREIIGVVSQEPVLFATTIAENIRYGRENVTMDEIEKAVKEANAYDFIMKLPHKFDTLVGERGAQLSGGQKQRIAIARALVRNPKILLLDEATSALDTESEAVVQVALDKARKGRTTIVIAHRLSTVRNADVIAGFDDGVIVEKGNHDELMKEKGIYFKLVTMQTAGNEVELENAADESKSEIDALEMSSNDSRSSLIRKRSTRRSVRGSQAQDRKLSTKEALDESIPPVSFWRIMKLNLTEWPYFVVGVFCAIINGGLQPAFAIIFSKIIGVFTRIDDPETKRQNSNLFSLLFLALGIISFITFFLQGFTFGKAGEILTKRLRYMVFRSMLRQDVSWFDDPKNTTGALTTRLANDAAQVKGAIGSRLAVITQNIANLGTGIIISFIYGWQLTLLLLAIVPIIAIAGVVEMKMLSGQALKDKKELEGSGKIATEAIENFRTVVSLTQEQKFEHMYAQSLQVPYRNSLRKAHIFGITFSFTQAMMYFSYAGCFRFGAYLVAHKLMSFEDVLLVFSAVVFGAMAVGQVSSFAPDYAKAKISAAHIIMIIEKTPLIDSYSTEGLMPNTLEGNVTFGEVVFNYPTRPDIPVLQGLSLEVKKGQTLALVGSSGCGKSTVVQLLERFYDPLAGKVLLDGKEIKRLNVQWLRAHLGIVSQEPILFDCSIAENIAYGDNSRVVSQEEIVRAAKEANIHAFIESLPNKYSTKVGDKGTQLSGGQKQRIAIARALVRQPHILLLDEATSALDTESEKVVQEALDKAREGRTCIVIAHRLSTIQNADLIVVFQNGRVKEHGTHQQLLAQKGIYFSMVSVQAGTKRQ
Compound,PSA (polar surface area) [1] [Å^2],A to B transport (percentage of drug appearing in the opposite compartment) (human ABCB1) [%],B to A transport (percentage of drug appearing in the opposite compartment) (human ABCB1) [%],A to B transport (percentage of drug appearing in the opposite compartment) (wild-type MDCKII cells; [6]) [%],B to A transport (percentage of drug appearing in the opposite compartment) (wild-type MDCKII cells; [6]) [%],A to B transport (percentage of drug appearing in the opposite compartment) (murine Abcg2; [7]) [%],B to A transport (percentage of drug appearing in the opposite compartment) (murine Abcg2; [7]) [%],Ratio BA/AB (relative transport ratio) (human ABCB1),Brain ID50 (FAAH [2]) [mg/kg],Vectorial transport by ABCB1 (in words) (human ABCB1),other results
CNC(=O)c1cccc(-c2cc(OC(=O)NC3CCCCC3)ccc2O)c1 [Compound 1],73,8.55 ± 1.79,67.4 ± 14.5,21.7 ± 0.96,48.1 ± 2.33,6.99 ± 0.99,69.8 ± 16.9,–,–,–,–
CN(C)C(=O)c1cccc(-c2cc(OC(=O)NC3CCCCC3)ccc2O)c1 [Compound 2],65,8.86 ± 0.95,58.6 ± 3.85,25.6 ± 1.96,43.1 ± 4.48,6.95 ± 0.42,91.0 ± 12.7,6.65 ± 0.36,5,–,–
CC(=O)c1cccc(-c2cc(OC(=O)NC3CCCCC3)ccc2O)c1 [Compound 3],62,39.8 ± 1.88,57.6 ± 7.90,39.4 ± 0.54,46.8 ± 2.73,24.5 ± 2.39,30.5 ± 0.75,1.44 ± 0.13,<1,no significant vectorial transport,Transport substrate for Abcg2 (in words) (murine Abcg2; MDCKII over-expressing Abcg2): did not behave as a transport substrate for Abcg2; Ratio BA/AB (relative transport ratio) (murine Abcg2; [7]): 1.25 ± 0.13
O=C(NC1CCCCC1)Oc1ccc(O)c(-c2cccc(C(=O)O)c2)c1 [Compound 4],77,–,–,4.93 ± 0.88,5.21 ± 0.42,–,–,–,12,–,Translocation in apical or basolateral direction (in words) (wild-type MDCKII cells): minimal translocation in either the apical or basolateral direction
COc1ccc(OC(=O)NC2CCCCC2)cc1-c1cccc(C(N)=O)c1 [Compound 7],74,21.6 ± 0.55,45.1 ± 3.61,29.3 ± 0.44,37.1 ± 1.48,7.29 ± 1.30,98.8 ± 16.6,2.08 ± 0.11,–,no significant vectorial transport,–
"Cc1ccc(OC(=O)NC2CCCCC2)cc1-c1cccc(C(N)=O)c1 [Compound 8, cyclohexylcarbamic acid 3′-carbamoyl-6-methylbiphenyl-3-yl ester]",66,20.7 ± 1.00,35.8 ± 0.43,26.0 ± 1.52,27.3 ± 3.8,5.59 ± 0.58,64.8 ± 4.87,–,–,no significant vectorial transport,efflux ratio at 4 h [3]: ~1; Ratio BA/AB (relative transport ratio) (wild-type MDCKII cells; [6]): 1.06 ± 0.15; efflux ratio at 4 h (Abcg2): ≥ 10
N.NC(=O)c1cccc(-c2cc(OC(=O)NC3CCCCC3)ccc2OS(=O)(=O)O)c1 [Compound 9],117,–,–,7.92 ± 0.41,7.49 ± 0.39,–,–,–,>75,–,Translocation in apical or basolateral direction (in words) (wild-type MDCKII cells): minimal translocation in either the apical or basolateral direction
"COc1ccc2c3c([nH]c2c1)[C@H](CC(C)C)N1C(=O)[C@H](CCC(=O)OC(C)(C)C)NC(=O)[C@@H]1C3 [Ko143, reference compound]",–,–,–,–,–,–,–,–,–,–,"Effect of inhibitor on translocation of all compounds (in words) (murine Abcg2; MDCKII over-expressing Abcg2, Ko143 1 μM): blocked"
"NC(=O)c1cccc(-c2cc(OC(=O)NC3CCCCC3)ccc2O)c1 [URB937, cyclohexylcarbamic acid 3′-carbamoyl-6-hydroxybiphenyl-3-yl ester]",–,5.89 ± 1.33,50.2 ± 4.02,17.78 ± 2.12,44.3 ± 5.35,1.68 ± 0.12,25.9 ± 1.44,–,40,–,"PSA value [1]: ≥ 80 Å; Brain-to-plasma ratio (in words) ([4]; Abcb1-deficient (Mdr1a/b−/−) mice): not significantly different from controls; Brain-to-plasma ratio (in words) ([4]; Mdr1a/b−/−-Bcrp−/− mice): significantly increased; efflux ratio at 4 h [3]: ≥ 2; Effect on brain FAAH activity (in words) (FAAH [5]; Mdr1a/b−/−-Bcrp−/− mice, 5 mg/kg i.p.): drastically inhibited; inhibition at 5 mg/kg (FAAH [5]; mouse, ip, read-out: Inhibition of brain FAAH): 26%; Effect on brain FAAH activity (in words) (FAAH [5]; wild-type mice, 5 mg/kg i.p.): did not affect FAAH activity; Effect on liver FAAH activity (in words) (FAAH [5]; wild-type mice, 5 mg/kg i.p.): completely blocked FAAH activity; efflux ratio at 4 h (Abcg2): ≥ 10; Brain ID50 relative to dose needed to inhibit FAAH in liver (FAAH [2]; brain vs liver): 400 times; Brain FAAH activity median effective dose (ID50) (FAAH [2]; brain): 40 mg/kg; Liver FAAH activity ID50 (FAAH [2]; peripheral organs such as the liver): 0.1 mg/kg"
